# From ChEMBL document CHEMBL1153775, “Synthesis, structure elucidation and antitumour activity of N-substituted amides of 3-(3-ethylthio-1,2,4-triazol-5-yl)propenoic acid” (Eur J Med Chem, 2009)
# What was measured:
# [1] = Cytotoxicity against human HSF cells assessed as growth inhibition at 0.32 mM after 48 hrs by spectrophotometer using BrdU labeling; format: cell-based; conditions: read-out: GI
# T47D [2] = test: Cytotoxicity against human T47D cells assessed as growth inhibition at 0.03 mM after 24 hrs by spectrophotometer using BrdU labeling; format: functional; conditions: read-out: GI
# A549 [3] = test: Cytotoxicity against human A549 cells assessed as growth inhibition at 0.03 mM after 48 hrs by spectrophotometer using BrdU labeling; format: functional; conditions: A549, 48 h, read-out: GI
# T47D [4] = test: Cytotoxicity against human T47D cells assessed as growth inhibition at 0.16 mM after 48 hrs by spectrophotometer using BrdU labeling; format: functional; conditions: read-out: GI
# T47D [5] = test: Cytotoxicity against human T47D cells assessed as growth inhibition at 0.32 mM after 24 hrs by spectrophotometer using BrdU labeling; format: functional; conditions: read-out: GI
# Outline: (§1)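 Human breast carcinoma T47D cells were plated at 10⁴ cells per mL on microtiter plates. Each compound was added at three doses, given as mM equivalents of three mass concentrations. Plates were incubated for 24, 48 or 72 h. The read-out was percent growth inhibition (GI).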
# [6] = Cytotoxicity against human HSF cells assessed as growth inhibition at 0.32 mM after 72 hrs by spectrophotometer using BrdU labeling; format: cell-based; conditions: read-out: GI
# A549 [7] = test: Cytotoxicity against human A549 cells assessed as growth inhibition at 0.03 mM after 72 hrs by spectrophotometer using BrdU labeling; format: functional; conditions: A549, 72 h, read-out: GI
# A549 [8] = test: Cytotoxicity against human A549 cells assessed as growth inhibition at 0.32 mM after 72 hrs by spectrophotometer using BrdU labeling; format: functional; conditions: A549, 72 h, read-out: GI
# A549 [9] = test: Cytotoxicity against human A549 cells assessed as growth inhibition at 0.16 mM after 24 hrs by spectrophotometer using BrdU labeling; format: functional; conditions: A549, 24 h, read-out: GI
# T47D [10] = test: Cytotoxicity against human T47D cells assessed as growth inhibition at 0.16 mM after 24 hrs by spectrophotometer using BrdU labeling; format: functional; conditions: read-out: GI
# T47D [11] = test: Cytotoxicity against human T47D cells assessed as growth inhibition at 0.16 mM after 72 hrs by spectrophotometer using BrdU labeling; format: functional; conditions: read-out: GI; outline: as §1
# A549 [12] = test: Cytotoxicity against human A549 cells assessed as growth inhibition at 0.32 mM after 24 hrs by spectrophotometer using BrdU labeling; format: functional; conditions: A549, 24 h, read-out: GI
# A549 [13] = test: Cytotoxicity against human A549 cells assessed as growth inhibition at 0.03 mM after 24 hrs by spectrophotometer using BrdU labeling; format: functional; conditions: A549, 24 h, read-out: GI
# T47D [14] = test: Cytotoxicity against human T47D cells assessed as growth inhibition at 0.32 mM after 48 hrs by spectrophotometer using BrdU labeling; format: functional; conditions: read-out: GI; outline: as §1
# [15] = Cytotoxicity against human HSF cells assessed as growth inhibition at 0.03 mM after 24 hrs by spectrophotometer using BrdU labeling; format: cell-based; conditions: read-out: GI
# [16] = Cytotoxicity against human HSF cells assessed as growth inhibition at 0.32 mM after 24 hrs by spectrophotometer using BrdU labeling; format: cell-based; conditions: read-out: GI
# [17] = Cytotoxicity against human HSF cells assessed as growth inhibition at 0.03 mM after 72 hrs by spectrophotometer using BrdU labeling; format: cell-based; conditions: read-out: GI
# [18] = Cytotoxicity against human HSF cells assessed as growth inhibition at 0.16 mM after 72 hrs by spectrophotometer using BrdU labeling; format: cell-based; conditions: read-out: GI
# T47D [19] = test: Cytotoxicity against human T47D cells assessed as growth inhibition at 0.32 mM after 72 hrs by spectrophotometer using BrdU labeling; format: functional; conditions: read-out: GI; outline: as §1
# T47D [20] = test: Cytotoxicity against human T47D cells assessed as growth inhibition at 0.03 mM after 72 hrs by spectrophotometer using BrdU labeling; format: functional; conditions: read-out: GI
# A549 [21] = test: Cytotoxicity against human A549 cells assessed as growth inhibition at 0.16 mM after 72 hrs by spectrophotometer using BrdU labeling; format: functional; conditions: A549, 72 h, read-out: GI
# [22] = Cytotoxicity against human HSF cells assessed as growth inhibition at 0.16 mM after 24 hrs by spectrophotometer using BrdU labeling; format: cell-based; conditions: read-out: GI
# A549 [23] = test: Cytotoxicity against human A549 cells assessed as growth inhibition at 0.32 mM after 48 hrs by spectrophotometer using BrdU labeling; format: functional; conditions: A549, 48 h, read-out: GI
# [24] = Cytotoxicity against human HSF cells assessed as growth inhibition at 0.16 mM after 48 hrs by spectrophotometer using BrdU labeling; format: cell-based; conditions: read-out: GI
# [25] = Cytotoxicity against human HSF cells assessed as growth inhibition at 0.03 mM after 48 hrs by spectrophotometer using BrdU labeling; format: cell-based; conditions: read-out: GI
# T47D [26] = test: Cytotoxicity against human T47D cells assessed as growth inhibition at 0.03 mM after 48 hrs by spectrophotometer using BrdU labeling; format: functional; conditions: read-out: GI
# A549 [27] = test: Cytotoxicity against human A549 cells assessed as growth inhibition at 0.16 mM after 48 hrs by spectrophotometer using BrdU labeling; format: functional; conditions: A549, 48 h, read-out: GI
smiles,measurement,setting,value
CCSc1n[nH]c(/C=C\C(=O)Nc2ccccc2Cl)n1,"inhibition at 48 h, 320 µM",[1],50%
same,inhibition of growth at 30 µM,T47D [2],0%
same,inhibition of growth at 30 µM,A549 [3],25%
same,inhibition of growth at 160 µM,T47D [4],10%
same,inhibition of growth at 320 µM,T47D [5],0%
same,"inhibition at 72 h, 320 µM",[6],75%
same,inhibition of growth at 30 µM,A549 [7],25%
same,inhibition of growth at 320 µM,A549 [8],75%
same,inhibition of growth at 160 µM,A549 [9],50%
same,inhibition of growth at 160 µM,T47D [10],0%
same,inhibition of growth at 160 µM,T47D [11],50%
same,inhibition of growth at 320 µM,A549 [12],50%
same,inhibition of growth at 30 µM,A549 [13],25%
same,inhibition of growth at 320 µM,T47D [14],10%
same,"inhibition at 24 h, 30 µM",[15],0%
same,"inhibition at 24 h, 320 µM",[16],25%
same,"inhibition at 72 h, 30 µM",[17],5%
same,"inhibition at 72 h, 160 µM",[18],0%
same,inhibition of growth at 320 µM,T47D [19],90%
same,inhibition of growth at 30 µM,T47D [20],5%
same,inhibition of growth at 160 µM,A549 [21],50%
same,"inhibition at 24 h, 160 µM",[22],0%
same,inhibition of growth at 320 µM,A549 [23],50%
same,"inhibition at 48 h, 160 µM",[24],0%
same,"inhibition at 48 h, 30 µM",[25],0%
same,inhibition of growth at 30 µM,T47D [26],0%
same,inhibition of growth at 160 µM,A549 [27],50%
